An excerpt weighted towards active compounds, which were near 6.5% of everything screened.
Candida biofilm – clotrimazole potentiators killing Candida biofilms, primary screen, with clotrimazole, Alamar Blue. inhibition, % at 6 µM. actives 0.14% (n = 85,000). C. albicans biofilm + clotrimazole;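 active = inhibition above 20%; inactive = inhibition below 20%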;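 also: preformed 24 hr biofilms exposed to compound for 48 hr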
Ecoli tolC – growth inhibitors of E. coli tolC mutant, primary screen, strain BW25113 ΔtolC::kan, 384-well | OD615 | growth inhibition, % at 10 µM (by protocol) | actives 2.2% (n = 65,000);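 active = growth inhibition at or above a cutoff equal to the mean over every tested compound plus 3 SD, cut at about 60% in these data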;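 also: growth measured after 20 h incubation at 37 °C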
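Doses: one dose of 10 µM final / Material: E. coli BW25113 ΔtolC::kan, tolC deletion mutant strain / Buffer or medium: LB with kanamycin 50 µg/mL / Evaluation: percent growth inhibition / Detection: optical density read at 615 nm / Incubation: 37 °C, 20 h exposure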
E coli WT exp – growth inhibitors of wild-type E. coli, primary screen, strain BW25113, expanded library, OD600; actives 0.15% (n = 98,000); growth inhibition, % at 100 µM; OD600 absorbance; AID 710, 2007;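 active = growth inhibition above about 50% at one test dose, limit read from the data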;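 also: growth measured after 20 h incubation at 37 °C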
PostGolgi yeast – phenotypic screen on post-Golgi transport, primary screen; post-Golgi transport phenotypic cell assay; inhibition, % at 10 µM; actives 0.9% (n = 98,000);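 also: yeast cells grown in 1536-well plates; yeast grown about 18 h at 30C before absorbance read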
PTK2B oligo ant – antagonists of Pyk2 self-association, primary screen, Q293 cells, FERM NanoBiT luminescence, HTS; Protein-tyrosine kinase 2-beta (Homo sapiens), Q14289; active compounds read low; z-score (the deposit names both 25 µM and 10 µM); actives 0.83% (n = 99,000); AID 1347419, 2020;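 active = Z-score of -3 or lower, scaled per plate to the spread of control and sample wells; inactive = z-score above -3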;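 also: negative z-score means lost luminescence so less FERM oligomerization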
PostGolgi ctrl – growth inhibition of yeast control strain, primary screen, counter-screen for post-Golgi transport modulator project | efflux-deficient yeast background strain, growth absorbance A615, 16 h | inhibition, % at 10 µM | actives 5% (n = 98,000)
Hits are given with their value; - = inactive; . = no result shown. Rule as the data show it, unless noted: active = inhibition above about 30%; inactive = the rest.

SMILES | Candida biofilm | Ecoli tolC | E coli WT exp | PostGolgi yeast | PTK2B oligo ant | PostGolgi ctrl
Cc1nc2c3ccccc3nc(SCC(=O)N3CC(C)CC(C)C3)n2n1 (stereo not drawn) | - | . | - | - | - | 32
Cn1c(=O)c(C(=S)NC(=O)C2CC2)c(N)n(Cc2ccccc2)c1=O | - | 86 | - | . | . | -
N#Cc1cc(-c2ccccc2)c[nH]c1=O | . | . | - | - | - | -
COc1ccc2nc(NC(=O)C3CCN(S(=O)(=O)c4cccc5nsnc45)CC3)sc2c1 | - | - | - | - | -3.4 | -
CN(C)C(=O)CSc1nnc(Cc2ccccc2)n1Cc1ccco1 | - | . | . | . | - | .
C=CCn1c(SCCCc2ccccc2)nc2c1c(=O)[nH]c(=O)n2C | - | - | - | - | . | -
CCOc1cc(N(CC)CC)ccc1/C=C(/C#N)c1nc2ccccc2[nH]1 | . | . | - | - | -3.12 | 49.9
CCCCSc1nc(N)c(NC(=O)c2ccco2)c(=O)[nH]1 | - | - | - | - | . | -
CCOc1cnc(-c2ccc(OC)cc2)o1 | . | . | - | 31 | - | -
c1ccc(-c2cc(-c3nn4c(-c5ccco5)nnc4s3)c3ccccc3n2)cc1 | - | - | - | - | - | 37.9
COc1cccc(C2C(C(N)=O)=C(C)Nc3nc(-c4ccccc4Cl)nn32)c1 (stereo not drawn) | - | - | - | - | . | -
c1ccc(CCc2ccccc2-c2nc(-c3cccnc3)no2)cc1 | - | 73 | - | - | - | -
Cc1ccc2nc(SCC(=O)Nc3ccc4sc(C)nc4c3)c(C#N)cc2c1 | . | . | - | - | - | -
O=C1c2ccccc2C(=O)N1CCSc1nnc(-c2ccco2)n1Cc1ccccc1 | - | - | - | - | - | 37
CCOc1ccc2nc(N3CCC(C(=O)N4CCN(c5ncccn5)CC4)CC3)sc2c1 | - | - | . | . | . | .
O=C(CC1CCCCC1)c1c(O)c2ccccc2oc1=O | - | 100 | - | - | - | -
O=C(Nc1ccccc1)N(C1=NCCC1)c1ccc(OC(F)F)cc1 | - | - | - | - | - | -
CSc1nnc(-c2cccc(C)c2)n1N | - | . | - | - | - | -
O=C(c1nn(Cc2ccccc2)c(=O)c2ccccc12)N1CCN(c2ccccn2)CC1 | - | - | - | - | - | -
COc1ccc(CN(C(=O)CSc2nnc(-c3c[nH]c4ccccc34)o2)c2ccc(F)cc2)cc1OC | - | . | . | . | -4.2 | .
COc1cc(-c2nn3c(COc4ccccc4)nnc3s2)cc(OC)c1OC | - | - | - | - | - | -
COc1ccc(-c2cc(-c3ccccc3)c(C#N)c(S(C)(=O)=O)n2)cc1 | - | . | - | - | - | 51
CCC(C)NS(=O)(=O)c1ccc(OCC(=O)N2CCCCC2)cc1 (stereo not drawn) | - | . | - | - | - | -
CCOc1cc(/C=C(\C#N)c2[nH]nc(N)c2C#N)ccc1O | - | . | - | - | -3.14 | -
Cn1nnnc1SCC(=O)Nc1ccccc1Cl | - | - | - | - | - | -
SMILES | Candida biofilm | Ecoli tolC | E coli WT exp | PostGolgi yeast | PTK2B oligo ant | PostGolgi ctrl
N#Cc1c(-c2ccc3c(c2)OCO3)ccn2nc(-c3cccc(C(F)(F)F)c3)nc12 | . | . | - | - | - | -
COc1ccc(-c2c(C)n([O-])c(C)c(C)[n+]2=O)cc1OC | - | - | - | - | - | -
CSc1c(SCc2ccccc2)cnn(-c2ccccc2)c1=O | . | . | . | . | - | .
CC(=O)N(CN1C(=O)c2ccc([N+](=O)[O-])cc2C1=O)c1ccc(F)cc1 | . | . | - | - | - | -
Clc1ccc(Cn2ncc3c(N4CCCCC4)ncnc32)c(Cl)c1 | - | 73.5 | - | - | . | -
Cc1ccc(C(=O)N/C(=C\c2cccs2)C(=O)NCc2ccncc2)cc1 | . | . | - | - | - | -
C=CCSC1=Nc2sccc2C2=NC(=O)CN12 | . | . | - | - | - | -
O=C(Nc1nnc(-c2cccs2)o1)c1cccc(C(F)(F)F)c1 | - | 100 | 57 | 73 | . | 36
COC(=O)c1[nH]c2ccccc2c1NC(=O)CN1CCN(c2cccc(OC)c2)C(C)C1 (stereo not drawn) | - | 77 | - | - | - | -
Nc1ccc(-c2ccc(N)cc2C(F)(F)F)c(C(F)(F)F)c1 | - | - | - | - | -3.1 | -
CCOc1ccc(OCC)c(NC(=O)CN2CCN(c3cc(C)ccc3C)CC2)c1 | - | - | - | - | - | -
CCCCNS(=O)(=O)c1ccc2nc(SCC(=O)Nc3sccc3C#N)[nH]c2c1 | - | - | - | - | -3.72 | -
COc1ccccc1CNC(=O)C(CCSC)NC(=O)C1CCC(C)CC1 (stereo not drawn) | . | . | - | - | - | -
O=S(=O)(Nc1nc2ccccc2nc1NCc1ccco1)c1ccccc1 | - | 71 | - | - | - | -
O=C(Nc1cccc(-c2cn3cccnc3n2)c1)c1ccco1 | - | - | - | - | - | -
CNC(=O)c1cc2c(=O)n3cccc(C)c3nc2n1C | - | - | . | . | . | .
Cc1ccc(C)c(C(=O)NCc2ccncc2)c1 | - | - | - | 35 | - | -
COc1cccc(-c2nn(C)c3sc(C(=O)NCc4ccc(C)cc4)cc23)c1 | - | . | - | - | - | -
CC(C)CC(c1nnnn1C(C)C)N1CCN(c2cccc(Cl)c2)CC1 (stereo not drawn) | - | - | - | - | - | 73
CS(=O)c1nc(-c2ccc(Br)cc2)cc(-c2ccccc2)c1C#N (stereo not drawn) | - | 95 | - | - | - | 77
O=c1c2ccccc2nc(CSc2ncnc3nc[nH]c23)n1-c1cccc(C(F)(F)F)c1 | - | . | - | - | - | -
CC(=O)COC(=O)c1cccc(N2C(=O)C3C4C=CC(C4)C3C2=O)c1 (stereo not drawn) | - | - | - | - | . | 31
Cc1cc(=O)[nH]c(SCC(=O)Nc2nc(-c3ccccc3)cs2)n1 | - | 69.5 | - | - | - | -
O=C(CS(=O)(=O)c1c[nH]c2ccccc12)Nc1ccc2c(c1)OCCO2 | - | - | - | - | - | -
O=c1c(-c2nc3ccccc3o2)c2oc3ccccc3n2c2ccccc12 | . | 98 | - | - | . | -
SMILES | Candida biofilm | Ecoli tolC | E coli WT exp | PostGolgi yeast | PTK2B oligo ant | PostGolgi ctrl
Cc1[nH]nc2c1C1(CCC(c3ccccc3)CC1)C(C#N)=C(N)O2 (stereo not drawn) | - | - | - | - | - | 31
CCc1ccc(N2C(=O)C3ON(c4ccccc4)C(c4ccco4)C3C2=O)cc1 (stereo not drawn) | - | - | - | - | - | -
NC(=O)c1oc2ccccc2c1NC(=O)C1CCCCC1 | 21 | - | - | - | . | -
CC(C)Nc1nc(NC(C)C)nc(N(C#N)CCOc2ccc(Cl)cc2Cl)n1 | - | . | . | . | - | .
CC(c1nc2ccccc2c(=O)[nH]1)N1CCN(C)CC1 (stereo not drawn) | - | . | - | - | - | -
CCN(CC)C(=O)c1cnn(-c2ccccc2)c1NC(=O)c1cccc(F)c1 | - | . | - | - | - | -
Cc1ccc(S(=O)(=O)N(Cc2ccccc2)Cc2ccco2)cc1 | . | 64 | - | - | - | -

Compound activity (PubChem BioAssay)
